# Screening results as filed in PubChem.
# Most compounds without a hit are left out; they make up all but 2.3% or so of the library.
# TAAR1 antagonist: human TAAR1 antagonists, primary screen, Fluo-8 calcium fluorescence, CHO RD-HGA16 cells | Trace amine-associated receptor 1 (Homo sapiens), Q96RJ0 | 1.5% of 360,000 active | AID 624466, 2012 | antagonist | inhibition, % at 3 µM;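 active means inhibition above a per-plate cutoff, the mean inhibition of test compounds on that plate plus 3 SD, cut at about 49% in these data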;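 further: 0% = DMSO plus EC80 beta-PEA response and 100% = DMSO alone without agonist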
# Target sequence (Q96RJ0 whole entry, looked up): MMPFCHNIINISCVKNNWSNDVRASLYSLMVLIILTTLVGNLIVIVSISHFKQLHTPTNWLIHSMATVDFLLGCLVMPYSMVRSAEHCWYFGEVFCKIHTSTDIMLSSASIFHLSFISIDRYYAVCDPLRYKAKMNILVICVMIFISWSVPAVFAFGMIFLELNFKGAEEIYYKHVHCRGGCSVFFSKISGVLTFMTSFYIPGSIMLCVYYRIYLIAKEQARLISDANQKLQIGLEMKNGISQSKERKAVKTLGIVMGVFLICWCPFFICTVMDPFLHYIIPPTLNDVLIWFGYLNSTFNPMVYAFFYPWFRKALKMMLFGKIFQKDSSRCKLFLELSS
#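 Assay system: CHO-derived RD-HGA16 cells stably expressing human TAAR1 plus Gα16. Timing: 140 s kinetic read after compound, 140 s after agonist. Technique: kinetic Fluo-8 calcium fluorescence measurement. Measure: % inhibition of agonist calcium response.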
# TAAR1 agonist: human TAAR1 agonists, primary screen, Fluo-8 calcium fluorescence, CHO RD-HGA16 cells. 0.99% of 360,000 active. Trace amine-associated receptor 1 (Homo sapiens), Q96RJ0. activation, % at 3 µM. vehicle wells 0%, saturating PEA agonist 100%;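 active means activation above the mean activation of all test compounds in the run plus 3 SD, cut at about 38% in these data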
#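 Benchmarks: low control DMSO, high control PEA (EC100); System: CHO RD-HGA16 cells carrying human TAAR1 plus Gα16; Detection: Fluo-8 fluorescence, 5 s baseline then 140 s kinetic read; Schedule: 17-24 h plating, Fluo-8 75 min 37 °C, 30 min RT; Read-out basis: % activation from peak over basal fluorescence ratio, DMSO-to-PEA scaled.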
# OXTR potentiator: human OXTR potentiators, primary screen, fluorescence, CHO-OTR cells, Fluo-8 calcium. Fluo-8 calcium fluorescence, potentiator mode; 0% = oxytocin EC15, 100% = EC100. Oxytocin receptor (Homo sapiens), P30559. 0.061% of 320,000 active. activation, % at 3 µM;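 active means activation above that plate's cutoff, the mean activation of tested compounds plus 3 SD, cut at about 6.6% in these data, passing the limit was not always enough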;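 further: 100% uses oxytocin at 75 nM as the full agonist control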
# Target sequence (P30559 whole entry, looked up): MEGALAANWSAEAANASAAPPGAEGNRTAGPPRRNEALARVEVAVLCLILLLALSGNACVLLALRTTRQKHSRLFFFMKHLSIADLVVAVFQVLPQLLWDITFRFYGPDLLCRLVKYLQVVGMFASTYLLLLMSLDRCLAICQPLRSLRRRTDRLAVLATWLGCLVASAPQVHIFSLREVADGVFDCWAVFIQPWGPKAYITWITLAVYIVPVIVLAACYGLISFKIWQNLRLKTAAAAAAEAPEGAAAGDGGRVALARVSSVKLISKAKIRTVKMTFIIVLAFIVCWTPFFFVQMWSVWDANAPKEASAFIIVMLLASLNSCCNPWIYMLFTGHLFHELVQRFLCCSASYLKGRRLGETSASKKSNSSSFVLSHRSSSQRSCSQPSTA
#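 Assay system: CHO cell line stably expressing human OTR | Also added: Oxytocin at about EC15, sub-maximal agonist stimulus | Times: Compound 6 min at room temperature before oxytocin, 100 s read | Measured by: Fluo-8 intracellular calcium fluorescence, ex 470-495, em 515-575 nm | Controls: EC15 oxytocin alone as 0%, 75 nM oxytocin as 100%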
# OXTR ag: human OXTR agonists, primary screen, fluorescence, CHO-OTR cells, Fluo-8 calcium. Oxytocin receptor (Homo sapiens), P30559. Fluo-8 calcium fluorescence; normalized: DMSO 0%, oxytocin 100%. activation, % at 3 µM. 0.32% of 320,000 active. AID 2435, 2010;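 active means activation above the mean of all tested compounds plus 3 SD, cutoff set per screening run, cut at about 20% in these data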;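 further: peak over basal fluorescence ratio from a 100 s FLIPR kinetic read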
# V1R ag counter: agonists of human V1a receptor, primary screen, counter-screen for OXTR agonist project, fluorescence, CHO-V1R cells; Vasopressin V1a receptor (Homo sapiens), P37288; Fluo-8 calcium fluorescence, agonist mode; 0% DMSO, 100% 3 nM vasopressin; activation, % at 3 µM; 0.25% of 320,000 active; AID 2797, 2010;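 active means activation above the mean activation of all tested compounds plus 3 SD, per screening run, cut at about 20% in these data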;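 further: signal is peak over basal fluorescence ratio across a 100 second FLIPR read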
# TAAR1 ag conf: human TAAR1 agonists, retest of hits, confirmation, Fluo-8 calcium fluorescence, CHO RD-HGA16 cells. scaled: DMSO 0%, maximal phenethylamine 100%. 82% of 2,400 active. shares compounds with TAAR1 agonist. activation, % at 3 µM;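 active means activation above a cutoff set at the run's mean compound activation plus 3 SD, cut at about 39% in these data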
# Ga16 ag counter: nonselective calcium mobilization agonists, CHO-Ga16 cells, counter-screen for hTAAR1 agonist project, cell-based, fluorescence, CHO-Ga16 parental line; shares compounds with TAAR1 agonist; Fluo-8 calcium fluorescence; normalized to maximal ATP response, DMSO zero; activation, % at 3 µM; 50% of 2,400 active; AID 651787, 2012;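 active means activation above the run cutoff, the mean activation over all tested wells plus 3 SD, cut at about 12% in these data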;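 further: 0% = DMSO wells and 100% = maximal ATP response on the peak over basal ratio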
# TAAR1 desensitize: TAAR1 desensitization by agonist hits, confirmation, counter-screen for TAAR1 agonist project, cell-based, fluorescence, tachyphylaxis; shares compounds with TAAR1 agonist; inhibition, % at 3 µM; CHO RD-HGA16 hTAAR1, Fluo-8 calcium, beta-PEA response inhibition; 46% of 2,400 active;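 active means inhibition above the run cutoff, the mean inhibition of all test compounds plus 3 SD, cut at about 49% in these data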;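 further: beta-PEA stimulus applied at its EC80; loss of beta-PEA calcium signal after compound pretreatment read as receptor desensitization; 0% = DMSO with beta-PEA at EC80 and 100% = DMSO alone without agonist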
# Ga16 nonsel ant: inhibition of ATP-evoked calcium response in CHO-Ga16 cells, counter-screen for TAAR1 agonist project, cell-based, fluorescence | 39% of 2,400 active | inhibition, % at 3 µM | CHO-Ga16 ATP-induced calcium, Fluo-8 fluorescence | shares compounds with TAAR1 agonist;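 active means inhibition above the plate's mean compound inhibition plus 3 SD, computed per plate, cut at about 22% in these data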;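 further: 0% = EC80 ATP with DMSO and 100% = DMSO wells without ATP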
# * hit, by the source's call; · = no result given.
SMILES,TAAR1 antagonist,TAAR1 agonist,OXTR potentiator,OXTR ag,V1R ag counter,TAAR1 ag conf,Ga16 ag counter,TAAR1 desensitize,Ga16 nonsel ant
Cc1cc(C)cc(N2C(=O)NC(=O)/C(=C\C=C\c3ccco3)C2=O)c1,23,50*,-5,3,1,72*,47*,40,16
O=C(O)C12C3CCCC1C32c1ccccc1 (configuration not stated),-1,20,1,3,0,·,·,·,·
COc1ccc2[nH]cc(CCN(C)C)c2c1,-5,2,-4,0,0,·,·,·,·
CN1C[C@H](CO)C=C2c3cccc4[nH]cc(c34)C[C@H]21,64*,64*,-5,1,2,92*,3,85*,7
c1ccc2cc(CC3=NCCN3)ccc2c1,66*,87*,-16,0,-1,98*,3,87*,4
NC(N)=N/N=C/c1cn(-c2ccccc2)nc1-c1cccs1,4,47*,-5,0,-1,76*,7,35,13
C=CCn1c(O)c(C(CC)=NCCc2c[nH]c3ccccc23)c(=O)[nH]c1=O,26,9,-13,7,8,·,·,·,·
Cc1cccc(CCNCc2cc3cc(C)cc(C)c3[nH]c2=O)c1,78*,108*,-14,-1,0,102*,3,90*,0
COc1ccc(CNCCc2ccc(Cl)cc2)c(OC)c1OC,-25,65*,-15,6,2,76*,25*,39,9
CCc1ccc(N2C(=O)NC(=O)/C(=C\C=C\c3ccco3)C2=O)cc1,42,73*,-7,3,2,67*,26*,69*,19
COC(=O)C1C(c2ccc(F)cc2)CC2CCC1N2C (configuration not stated),4,1,·,·,·,·,·,·,·
O=[N+]([O-])c1ccc(NCc2ccc(Cl)cc2)c2ccncc12,-1,16,0,2,4,·,·,·,·
NCCc1ccc(O)cc1,89*,118*,-1,0,1,99*,3,94*,1
CCOc1ccc([N+](=O)[O-])cc1CNCCc1ccccc1,27,52*,-6,-2,-1,66*,2,51*,18
C=CCn1c(O)c(C(C)=NCCO)c(=O)[nH]c1=O,-3,10,-7,0,1,·,·,·,·
CC(C)[C@H]1C(=O)N2CCC[C@H]2[C@]2(O)O[C@](NC(=O)[C@@H]3C=C4c5cccc6[nH]cc(c56)C[C@H]4N(C)C3)(C(C)C)C(=O)N12,·,·,-2,0,2,·,·,·,·
CCC1(Oc2ccccc2)C(=O)NC(=O)NC1=O,2,2,·,·,·,·,·,·,·
CCC(C)n1c(O)c(C=NCCc2ccccc2)c(=O)[nH]c1=S (configuration not stated),5,69*,-1,-3,7,60*,1,14,8
CCC(=NCc1ccco1)c1c(O)n(C)c(=O)n(C)c1=O,-15,21,1,3,3,·,·,·,·
COC(=O)c1ccc(CN2CCN(Cc3ccccc3)CC2)cc1,-1,6,-9,-1,0,·,·,·,·
Clc1ccc(CCNCc2ccncc2)c(Cl)c1,52*,74*,-9,1,2,89*,5,71*,1
O=S(=O)(c1ccc2ccccc2c1)N1Cc2cc(Br)ccc2-n2nncc2C1,-15,0,·,·,·,·,·,·,·
O=c1cccc2n1CC1CC2CN(S(=O)(=O)c2ccc(F)cc2)C1 (configuration not stated),-1,8,-6,1,0,·,·,·,·
Cc1ccc(C(=O)NCCN2CCC3(CC2)C(=O)NCN3c2ccccc2)cc1,99*,86*,·,·,·,53*,41*,98*,84*
CNC(=O)Oc1cc2c(cc1C(C)(C)C)CCC2,-19,1,·,·,·,·,·,·,·
SMILES,TAAR1 antagonist,TAAR1 agonist,OXTR potentiator,OXTR ag,V1R ag counter,TAAR1 ag conf,Ga16 ag counter,TAAR1 desensitize,Ga16 nonsel ant
Cn1cccc1C1CCCN1CC(=O)Nc1ccc(C#N)c(Cl)c1 (configuration not stated),-11,3,-8,1,2,·,·,·,·
CCC1(C)OC(c2ccccc2)=C/C(=C/C=C2C(=O)NC(=O)NC2=O)O1 (configuration not stated),68*,70*,·,·,·,20,24*,26,42*
CC(C)c1ccc(N2C(=O)NC(=O)/C(=C/C=C/c3ccco3)C2=O)cc1,48,26,-10,2,5,·,·,·,·
CCN[C@@H](C)Cc1cccc(C(F)(F)F)c1,1,2,4,2,1,·,·,·,·
O=C1C2CC=CCC2C(=O)N1SC(Cl)(Cl)Cl (configuration not stated),54*,57*,·,·,·,43*,26*,55*,49*
COc1ccc2c(CCN)c[nH]c2c1,6,52*,-16,0,1,80*,1,45,10
CC(C)N=C(NC(C)C)N1CC1,-9,0,·,·,·,·,·,·,·
COC(=O)C1=CCCN(C)C1,11,54*,-3,1,1,88*,1,57*,4
CCOC(=O)[C@@H]1[C@H]2COc3ccc(Br)cc3[C@H]2N2C(=O)N(c3cccc(C)c3)C(=O)[C@]12C,1,10,-4,0,1,·,·,·,·
CCOP(=O)(OCC)c1ccc(OP(=O)(c2cccc([N+](=O)[O-])c2)c2cccc([N+](=O)[O-])c2)cc1,-17,5,-2,-1,1,·,·,·,·
O=C(NCCN1CCC2(CC1)C(=O)NCN2c1ccccc1)c1ccc(OC(F)(F)F)cc1,96*,54*,·,·,·,45*,41*,102*,98*
N[C@@H]1C[C@H]1c1ccccc1,78*,80*,-6,2,1,99*,10,86*,-2
